Measured values collected from several papers.
Each line is one published result; the experiments were not run side by side.
ST14: Suppressor of tumorigenicity 14 protein (ST14, Homo sapiens, UniProt Q9Y5Y6)
CDK2 with cyclin A2: Cyclin-dependent kinase 2, with cyclin A2 (CDK2, Homo sapiens, UniProt P24941)

Structure (SMILES) | target | assay | conditions | quantity | result
CC(C)(C)C[C@H](NC(=O)[C@H](Cc1cscn1)NC(=O)CCc1ccccc1)C(=O)N[C@@H](CCCNC(=N)N)C(=O)c1nc2ccccc2s1 | ST14 | enzyme activity, inhibitor | 0.1 µM | remaining activity | 34%
CC(=O)Nc1c(N)nc(SCC(=O)N/N=C/c2ccc([N+](=O)[O-])cc2)[nH]c1=O | CDK2 with cyclin A2 | enzyme activity, inhibitor | 5 nM | inhibition | 8.37%
CC(C)[C@@H](CC(=O)N[C@@H](CCCNC(=N)N)C(=O)c1nc2ccccc2s1)NC(=O)[C@H](Cc1cscn1)NC(=O)CCc1ccccc1 | ST14 | enzyme activity, inhibitor | 0.1 µM | remaining activity | 81%
O=C(COP(=O)(O)O)[C@@H](O)[C@H](O)[C@H](O)COP(=O)(O)O | Glyceraldehyde-3-phosphate dehydrogenase (GAPDH, Homo sapiens, UniProt P04406) | thermal stability | 5 mM, lysate | ΔTm | 5.9 °C
C=CC(=O)N1CCC(COCC(=O)N2CCN(c3nc(-c4cnc(N)nc4C(F)F)nc(N4CCOC[C@@H]4C)n3)CC2)CC1 | Mitogen-activated protein kinase 6 (MAPK6, Homo sapiens, UniProt Q16659) | binding, competition with immobilised ligand | 1 µM | remaining binding | 100%
CNC(=O)c1cc(Oc2ccc(NC(=O)Nc3ccc(Cl)c(C(F)(F)F)c3)cc2)ccn1 | CDK2 with cyclin A2 | enzyme activity, inhibitor | 0.5 µM | inhibition | 74%
CC(C)Oc1ccc(S(=O)(=O)c2ccc(Oc3cc(OCC(N)=O)c(C(=O)C(Cl)Cl)cc3[N+](=O)[O-])cc2)cc1 | [Pyruvate dehydrogenase (acetyl-transferring)] kinase isozyme 4, mitochondrial (PDK4, Homo sapiens, UniProt Q16654) | enzyme activity, inhibitor, ATP luminescence | 10 µM | inhibition | 31.5%
COc1ccc(CN2C[C@](C)(O)[C@@H]3C[C@H]2[C@@H](C)c2nc4ccccc4c(-c4ccccc4)c23)cc1 | Delta-type opioid receptor (Oprd1, Rattus norvegicus, UniProt P33533) | ligand displacement, radioligand | 1 µM | inhibition | 0%
CNc1ncc2c(/C=C/C(=O)N3CCC(OC)CC3)nn(Cc3cccc(C(F)(F)F)c3)c2n1 | CDK2 with cyclin A2 | enzyme activity, inhibitor, radiometric | 1 µM | remaining activity | 100%
N=C(N)NCCC[C@H](NC(=O)[C@H](CC1CC1)NC(=O)[C@H](Cc1cscn1)NC(=O)CCc1ccccc1)C(=O)c1nc2ccccc2s1 | ST14 | enzyme activity, inhibitor | 0.1 µM | remaining activity | 68%
COc1cc(-c2cncc3c2CN(C)Cc2cc(N4CCNCC4)ccc2-3)cc(OC)c1OC | Cyclin-dependent kinase 2, with cyclin E (CDK2, Homo sapiens, UniProt P24941) | enzyme activity, inhibitor | 1 µM | remaining activity | 107%
N=C(N)NCCC[C@H](NC(=O)[C@@H](NC(=O)[C@H](Cc1cscn1)NC(=O)CCc1ccccc1)c1ccccc1)C(=O)c1nc2ccccc2s1 | ST14 | enzyme activity, inhibitor | 0.1 µM | remaining activity | 33%
CC(=O)Nc1c(N)nc(SCC(=O)NN)[nH]c1=O | CDK2 with cyclin A2 | enzyme activity, inhibitor | 20 nM | inhibition | 30.9%
CC(C)C[C@@H](C(=O)N[C@@H](CCCNC(=N)N)C(=O)c1nc2ccccc2s1)N(C)C(=O)[C@H](Cc1cscn1)NC(=O)CCc1ccccc1 | ST14 | enzyme activity, inhibitor | 0.1 µM | remaining activity | 50%
Cc1cc([C@@H](C)Nc2ccccc2C(=O)O)c2nc(N3CCC(F)(F)CC3)c(C#N)c(=O)n2c1 | Tyrosine-protein kinase ZAP-70 (ZAP70, Homo sapiens, UniProt P43403) | binding, competition with immobilised ligand | 1 µM | remaining binding | 100%
